From ChEMBL document CHEMBL3243989, “Antibacterial N-[omega, omega'-bis(alicyclic and aryl)-sec-alkyl]poly(methylene)triamine and -tetramine hydrochloride salts” (J Med Chem, 1979) come the findings set out here.

Series [1] in a line: Metal chelate stability constant of the compound assessed as copper ion complex formation. Format: physicochemical.
The test system of series [2] is Proteus vulgaris. Kind of series: Antibacterial activity against Proteus vulgaris MB838 assessed as growth inhibition at 200 ug/mL. Format: functional, organism-based.
Series [3] relates to Pseudomonas aeruginosa. In words: Antibacterial activity against Pseudomonas aeruginosa MB418 assessed as growth inhibition. The series is classed as functional. A digest of the protocol:
(§1)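 MIC (µg/mL) by in vitro growth inhibition in an assay system at pH 7.4. Tetracycline was run routinely to check medium, incubation conditions and inoculum virility.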

In series [4] the test system is Pseudomonas aeruginosa. Kind of series: Antibacterial activity against Pseudomonas aeruginosa MB2245 assessed as growth inhibition. The series is classed as functional. A digest of the protocol:
as §1

In series [5] the test system is Staphylococcus aureus. Kind of series: Antibacterial activity against Staphylococcus aureus MB108 assessed as growth inhibition. The series is classed as functional. A digest of the protocol: as §1
The test system of series [6] is Staphylococcus aureus. In words: Antibacterial activity against Staphylococcus aureus MB2865 assessed as growth inhibition. The series is classed as functional. A digest of the protocol: as §1
Series [7] deals with Bacillus subtilis. In words: Antibacterial activity against Bacillus subtilis MB964 assessed as growth inhibition. The series is classed as functional. The procedure, abridged:
as §1

Series [8] has as its system Salmonella. In words: Antibacterial activity against Salmonella schottmuelleri MB2837 assessed as growth inhibition. Format: functional. The procedure, abridged: as §1
In series [9] the test system is Escherichia coli. In words: Antibacterial activity against Escherichia coli MB2884 assessed as growth inhibition. The series is classed as functional. The procedure, abridged:
as §1

For series [10], the system named is Klebsiella aerogenes. In words: Antibacterial activity against Klebsiella aerogenes MB1503 assessed as growth inhibition. Format: functional. The procedure, abridged: as §1
Series [11] deals with Bordetella bronchiseptica. In words: Antibacterial activity against Bordetella bronchiseptica MB3551 assessed as growth inhibition. Format: functional. The procedure, abridged:
as §1

Series [12] relates to Bordetella bronchiseptica. Kind of series: Antibacterial activity against Bordetella bronchiseptica MB905 assessed as growth inhibition. The series is classed as functional. A digest of the protocol: as §1
In series [13] the test system is Streptococcus pyogenes. Kind of series: Antibacterial activity against Streptococcus pyogenes assessed as growth inhibition at 2 to 8 ug/mL. The series is classed as functional, organism-based.
The test system of series [14] is Pasteurella multocida. In words: Antibacterial activity against Pasteurella multocida MB7 assessed as growth inhibition at 2 to 8 ug/mL. The series is classed as functional, organism-based.
Series [15] concerns Corynebacterium pseudodiphtheriticum. Kind of series: Antibacterial activity against Corynebacterium pseudodiphtheriticum assessed as growth inhibition at 15 ug/mL. Format: functional, organism-based.
For series [16] the test system is unchanged. In words: Antibacterial activity against Corynebacterium pseudodiphtheriticum assessed as growth inhibition at 2 to 8 ug/mL. The series is classed as functional, organism-based.
Series [17] is described as follows: Lipophilicity, log P of the compound. Conditions: octanol/water.

Each structure is given as a SMILES string. The source made the active and inactive calls.

On to `NCCCNCCCN` [NORSPERMIDINE], for which the “log K” value in [1] amounted to 14.2.
One may read the MIC as the smallest concentration in the dilution series that meets the test's criterion for growth inhibition. For the molecule `CC(C)(C)c1ccc(CCCC(CCCc2ccc(C(C)(C)C)cc2)NCCCNCCCNCCCN)cc1.Cl`, in [2], the “growth inhibition (GI)” value was “inactive”. The MIC is 80 µg/mL in series [3]; 100 µg/mL in series [4]; 30 µg/mL in series [5]; 20 µg/mL in series [6]; 10 µg/mL in series [7]; 15 µg/mL in series [8]. In addition, the MIC in series [9] is > 200 µg/mL; in [10] it was > 200 µg/mL; in series [11] it was 30 µg/mL; in series [12], 20 µg/mL. For the same molecule, the “growth inhibition (GI)” value in series [13], in [14] and in series [15] was “Active” each time.
Take `NCCNCCCNCCN`: the “log K” value in series [1] is on record as 23.9.
`CC1(C)C2CCC(C2)C1CCC(CCC1C2CCC(C2)C1(C)C)NCCCNCCNCCCN.Cl` (stereo unspecified): the “growth inhibition (GI)” value in series [2] and in series [16] was “inactive” throughout. Moreover, the MIC in [3] was 30 µg/mL; in [4], 15 µg/mL; in series [5], 4 µg/mL; in series [6] it was 8 µg/mL; in series [7] it was 4 µg/mL; in series [8], 4 µg/mL. Moreover, the MIC worked out at 30 µg/mL in [9], 15 µg/mL in [10], 4 µg/mL in series [11] and 4 µg/mL in series [12]. In addition, the “growth inhibition (GI)” value in [13] and in series [14] was “Active” in each case.
Consider `CC1(C)C2CCC(C2)C1CCC(CCC1C2CCC(C2)C1(C)C)NCCNCCCNCCN.Cl` (stereo unspecified), for which the “growth inhibition (GI)” value in series [2] and in series [16] was “inactive” each time. The minimum inhibitory concentration (MIC) in series [3] came out at 30 µg/mL; in series [4] it was 15 µg/mL; in series [5] it was 6 µg/mL; in series [6], 6 µg/mL; in series [7], 6 µg/mL; in [8] it was 6 µg/mL. Besides, the MIC is 8 µg/mL in series [9], 10 µg/mL in series [10], 6 µg/mL in [11] and 8 µg/mL in series [12]. Besides, the “growth inhibition (GI)” value in [13] and in series [14] was “Active” in each case.
Consider `CC(C)c1ccc(CCCC(CCCc2ccc(C(C)C)cc2)NCCCNCCCN)cc1.Cl`, for which the “growth inhibition (GI)” value in series [2] and in [16] was “inactive” each time. For the same molecule, the minimum inhibitory concentration (MIC) in series [3] amounted to 15 µg/mL; in series [4] it was 40 µg/mL; in series [5], 20 µg/mL; in series [6], 20 µg/mL; in [7], 6 µg/mL; in [8], 10 µg/mL. Moreover, the MIC amounted to 40 µg/mL in [9], 20 µg/mL in series [10], 10 µg/mL in [11] and 10 µg/mL in series [12]. For the same molecule, the “growth inhibition (GI)” value in [13] and in [14] was “Active” in each case.
One may read the logP as the decadic logarithm of the partition coefficient of the neutral form, usually between octanol and water. Higher therefore signals higher lipophilicity. As for `NCCNCCNCCN` [TRIENTINE], in series [17], the logP is -0.82.
Consider `Cl.NCCCNCCCNC(CCCC1CCCCC1)CCCC1CCCCC1`, for which the “growth inhibition (GI)” value in series [2] and in series [16] was “inactive” each time. The MIC worked out at 8 µg/mL in [3]; 8 µg/mL in series [4]; 4 µg/mL in series [5]; 8 µg/mL in [6]; 4 µg/mL in [7]; 4 µg/mL in series [8]. Also, the MIC in [9] turned out to be 8 µg/mL; in series [10], 4 µg/mL; in series [11], 4 µg/mL; in series [12], 4 µg/mL. Further, the “growth inhibition (GI)” value in series [13] and in [14] was “Active” in each case.
For `CC1(C)C2CCC(C2)C1CCC(CCC1C2CCC(C2)C1(C)C)NCCCNCCCN.Cl` (stereo unspecified), the “growth inhibition (GI)” value in series [2] and in series [16] was “inactive” in each case. The minimal inhibitory concentration (MIC) in series [3] worked out at 8 µg/mL; in series [4], 10 µg/mL; in [5] it was 4 µg/mL; in series [6], 10 µg/mL; in [7], 4 µg/mL; in series [8] it was 4 µg/mL. Besides, the MIC in series [9] amounted to 8 µg/mL; in [10], 4 µg/mL; in series [11] it was 4 µg/mL; in [12], 4 µg/mL. The “growth inhibition (GI)” value in series [13] and in series [14] was “Active” in each case.
Regarding `Cc1ccc(C(C)(C)C)cc1CCCC(CCCc1cc(C(C)(C)C)ccc1C)NCCNCCNCCN.Cl`, the “growth inhibition (GI)” value in series [2] and in series [16] was “inactive” each time. Besides, the MIC in series [3] is 50 µg/mL; in series [4], 80 µg/mL; in series [5] it was 15 µg/mL; in series [6], 60 µg/mL; in series [7] it was 4 µg/mL; in [8] it was 10 µg/mL. The MIC in [9] stood at 60 µg/mL; in [10], 10 µg/mL; in series [11] it was 10 µg/mL; in series [12] it was 15 µg/mL. The “growth inhibition (GI)” value in [13] and in series [14] was “Active” in each case.
